Assay results reported in ChEMBL document CHEMBL3603766, “Structure-activity studies of Wnt/β-catenin inhibition in the Niclosamide chemotype: Identification of derivatives with improved drug exposure” (Bioorg Med Chem, 2015).
Active and inactive are the calls of the source. No cut-off for these calls is given here.

Key:
HEK293 = assay: Inhibition of Wnt/beta-catenin in HEK293 cells assessed as inhibition of Wnt3A-stimulated TOPFlash activity after 8 hrs; format: cell-based; conditions: Homo sapiens, HEK293, 8 h
How it was run: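 HEK293 cells stably carrying p8xTOPFlash and Renilla pRL-TK, seeded at 100% confluency. Cells given Wnt-3A conditioned medium (from L Wnt-3A cells) containing compound (0.04–10 μM) or DMSO for 8 h. Lysed and read by dual luciferase, firefly normalized to Renilla, Wnt3A+DMSO = 100%. IC50 fit, mean ± SEM, n ≥ 2.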

U2OS = assay: Inhibition of Wnt/beta-catenin in human U2OS cells assessed as internalization of frizzled-GFP at 12.5 uM after 6 hrs by confocal microscopic analysis; format: cell-based
How it was run: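 U2OS cells stably expressing Frizzled1-GFP, plated 24 h, then exposed to 12.5 μM compound or DMSO for 6 h at 37 °C. Fixed with 4% paraformaldehyde and imaged by confocal microscopy (488 nm excitation). Punctate scored blind twice on a 0–5 scale against DMSO control.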

Plasma [1] = assay: Drug uptake in plasma of CD1 mouse at 200 mg/kg, po by LC/MS-MS analysis; format: ADME, organism-based; conditions: in vivo
How it was run: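 CD1 mice gavaged at 200 mg/kg with a solution (20 mg/ml) in 90% PEG 300 / 10% 1-methyl-2-pyrrolidinone. Blood sampled predose and at 0.25, 0.5, 1, 2, 4, 8 h. Plasma analyzed by LC/MS–MS, including for a potential active metabolite.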

HCT-116 [2] = assay: Cytotoxicity against human HCT116 cells assessed as growth inhibition after 72 hrs by MTS assay; format: functional, cell-based; conditions: HCT-116, 72 h
How it was run: (§1)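 HCT116 colon cancer cells seeded at 5000 cells/well, exposed to compound at 0.04–10 μM for 72 h, then read by colorimetric MTS. Viability normalized to DMSO set at 100%. IC50 from curve fit, mean ± SEM, n = 3.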

Plasma [3] = assay: Drug metabolism in CD1 mouse plasma assessed as niclosamide production at 200 mg/kg, po measured for 24 hrs by LC/MS-MS analysis; format: ADME, organism-based; conditions: in vivo
How it was run: (§2)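 CD1 mice given prodrug orally as a solution in corn oil (20 mg/ml) at 200 mg/kg. Niclosamide in plasma quantified by LC/MS–MS, reported as ng/mL, mean ± SEM.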

Mus musculus [4] = assay: Tmax in CD1 mouse assessed as niclosamide at 200 mg/kg, po; format: ADME, organism-based; conditions: in vivo; how it was run: as §2
Mus musculus [5] = assay: Toxicity in NOD/SCID mouse assessed as change in body weight at 200 mg/kg, po administered 6 days a week for 3 weeks; format: organism-based; conditions: in vivo
How it was run: (§3)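 NOD/SCID mice dosed orally with 200 mg/kg in corn oil, or corn oil vehicle, 6 days a week for 3 weeks. Observed throughout for side effects and behavior. Body weight taken on the first dosing day (week 0) and on the day after the last dose (week 3).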

Mus musculus [6] = assay: Toxicity in NOD/SCID mouse assessed as change in behavior at 200 mg/kg, po administered 6 days a week for 3 weeks; format: organism-based; conditions: in vivo; how it was run: as §3
Mus musculus [7] = assay: AUClast in CD1 mouse assessed as niclosamide at 200 mg/kg, po; format: ADME, organism-based; design: dose 200 mg/kg, route oral, time 0 - last; conditions: in vivo; how it was run: as §2
Mus musculus [8] = assay: Tlast in CD1 mouse assessed as niclosamide at 200 mg/kg, po; format: ADME, organism-based; conditions: in vivo; how it was run: as §2
Mus musculus [9] = assay: Cmax in CD1 mouse assessed as niclosamide at 200 mg/kg, po; format: ADME, organism-based; design: dose 200 mg/kg, route oral; conditions: in vivo; how it was run: as §2
Mus musculus [10] = assay: Clast in CD1 mouse assessed as niclosamide at 200 mg/kg, po; format: ADME, organism-based; conditions: in vivo; how it was run: as §2
Mus musculus [11] = assay: Half life in CD1 mouse assessed as niclosamide at 200 mg/kg, po measured for 24 to 48 hrs; format: ADME, organism-based; conditions: in vivo; how it was run: as §2
Mus musculus [12] = assay: Half life in CD1 mouse assessed as niclosamide at 200 mg/kg, po measured for 45 to 240 mins; format: ADME, organism-based; conditions: in vivo; how it was run: as §2
HCT-116 [13] = assay: Cytotoxicity against human HCT116 cells assessed as growth inhibition up to 10 uM after 72 hrs by MTS assay; format: functional, cell-based; how it was run: as §1
[14] = Distribution coefficient, log D of the compound at pH 7; format: physicochemical; conditions: octanol/water
[15] = Volume of distribution at steady state in Sprague-Dawley rat at 2 mg/kg, iv; format: ADME, organism-based; conditions: in vivo
Plasma [16] = assay: Drug level in CD1 mouse plasma treated with DK-520 at 200 mg/kg, po measured for 24 hrs by LC/MS-MS analysis; format: ADME, organism-based; conditions: in vivo; how it was run: as §2
[17] = Oral bioavailability in Sprague-Dawley rat at 5 mg/kg; format: ADME, organism-based; conditions: in vivo
[18] = Cytotoxicity against human breast cancer cells assessed as growth inhibition after 72 hrs by Cell Titer Glo Assay; format: functional, cell-based; conditions: Cancer cell lines, pooled result: one value given for 7 cell lines, strains, targets or settings
[19] = Lipophilicity, log P of the compound at pH <=4; format: physicochemical; conditions: octanol/water
[20] = Total clearance in Sprague-Dawley rat at 2 mg/kg, iv; format: ADME, organism-based; conditions: in vivo
[21] = Half life in Sprague-Dawley rat at 2 mg/kg, iv; format: ADME, organism-based; conditions: in vivo

| Compound | IC50 (HEK293) [nM] | inhibition (U2OS) | other results |
| --- | --- | --- | --- |
| O=C(Nc1cc(Cl)ccc1Cl)c1cc(Cl)ccc1O | 750 | Active | – |
| CS(=O)(=O)c1ccc(NC(=O)c2cc(Cl)ccc2O)c(Cl)c1 | 7660 | inactive | – |
| CN(C(=O)c1cc(Cl)ccc1O)c1ccc(C(F)(F)F)cc1 | > 12000 | inactive | – |
| O=C(Nc1ccccc1)c1ccc(NC(=O)c2cc(Cl)ccc2O)cc1 | 32900 | inactive | – |
| O=C(Nc1cccc(Cl)c1)c1cc(Cl)ccc1O | 1650 | Active | – |
| O=C(Nc1ccccc1)c1cc(Cl)ccc1O | 11800 | inactive | – |
| O=C(Nc1ccc(F)cc1F)c1cc(Cl)ccc1O | 4020 | inactive | – |
| O=C(Nc1cccc(C(F)(F)F)c1)c1cc(Cl)ccc1O | 890 | Active | – |
| O=c1oc2ccc(Cl)cc2c(=O)n1-c1ccc([N+](=O)[O-])cc1Cl | 370 | – | – |
| CC(=O)c1ccc(NC(=O)c2cc(Cl)ccc2O)cc1 | 6420 | inactive | – |
| O=C(Nc1ccc(F)cc1Cl)c1cc(Cl)ccc1O | 1410 | Active | – |
| O=S(=O)(Nc1ccc(C(F)(F)F)cc1Cl)c1cc(Cl)ccc1O | 2570 | inactive | – |
| O=C(Nc1ccc(Cl)c(Cl)c1)c1cc(Cl)ccc1O | 730 | Active | – |
| O=c1oc2ccc(Cl)cc2c(=O)n1-c1ccc(C(F)(F)F)cc1Cl | 330 | Active | Drug uptake (Plasma [1]): Active; IC50 (HCT-116 [2]): 550 nM |
| O=C(Nc1ccc(Cl)cc1)c1cc(Cl)ccc1O | 1300 | Active | – |
| O=C(NCc1ccc(C(F)(F)F)cc1)c1cc(Cl)ccc1O | 15100 | inactive | – |
| CCCCCCCC(=O)Oc1ccc(Cl)cc1C(=O)Nc1ccc([N+](=O)[O-])cc1Cl | 230 | Active | IC50 (HCT-116 [2]): 610 nM; Drug metabolism (Plasma [3]): metabolite_detected; Tmax (Mus musculus [4]): 0.75 h; Activity (Mus musculus [5]): Non-toxic; Activity (Mus musculus [6]): Non-toxic; AUClast (Mus musculus [7]): 22400 ng·h/mL; Tlast (Mus musculus [8]): 72 h; Cmax (Mus musculus [9]): 6100 ng/mL; Clast (Mus musculus [10]): 49 ng/mL; t1/2 (Mus musculus [11]): 12.2 h; t1/2 (Mus musculus [12]): 0.69 h |
| O=C(Nc1c(Cl)cccc1Cl)c1cc(Cl)ccc1O | > 12000 | inactive | growth inhibition (GI) (HCT-116 [13]): inactive |

| Compound | IC50 (HEK293) [nM] | inhibition (U2OS) | other results |
| --- | --- | --- | --- |
| O=C(Nc1cc(Cl)ccc1O)c1ccc([N+](=O)[O-])cc1 | > 12000 | – | – |
| O=C(Nc1ccc([N+](=O)[O-])cc1Cl)c1cc(Cl)ccc1O [NICLOSAMIDE] | 340 | Active | Drug uptake (Plasma [1]): Active; IC50 (HCT-116 [2]): 450 nM; logD [14]: 4.48; Vd [15]: 0.9 L/kg; Drug metabolism (Plasma [16]): metabolite_detected; bioavailability [17]: 10%; IC50 [18]: 130 nM; logP [19]: 5.95; clearance [20]: 20 mL/min/kg |
| O=C(Nc1ccc([N+](=O)[O-])cc1)c1cc(Cl)ccc1O | 990 | Active | – |
| O=C(Nc1ccc(Cl)cc1Cl)c1cc(Cl)ccc1O | 420 | Active | IC50 (HCT-116 [2]): 1180 nM; Vd [15]: 0.3 L/kg; half-life [21]: 2.6 h; bioavailability [17]: 12%; clearance [20]: 27 mL/min/kg |
| O=C(Nc1ccc(C(F)(F)F)cc1)c1cc(Cl)ccc1O | 290 | Active | IC50 (HCT-116 [2]): 670 nM |
| O=C(Nc1ccc(F)cc1)c1cc(Cl)ccc1O | 3840 | inactive | – |
| O=C(c1ccccc1)c1ccc(NC(=O)c2cc(Cl)ccc2O)cc1 | 15000 | inactive | – |
| O=C(Nc1c(F)cccc1F)c1cc(Cl)ccc1O | > 12000 | – | – |
| O=C(NC(=O)c1cc(Cl)ccc1O)c1ccc(C(F)(F)F)cc1 | > 12000 | inactive | – |
| O=C(Nc1ccc(F)c(Cl)c1)c1cc(Cl)ccc1O | 1210 | Active | – |
| CCOC(=O)Oc1ccc(Cl)cc1C(=O)Nc1ccc(C(F)(F)F)cc1Cl | 340 | Active | IC50 (HCT-116 [2]): 510 nM |
| CC(=O)Oc1ccc(Cl)cc1C(=O)Nc1ccc(C(F)(F)F)cc1Cl | 320 | Active | – |
| O=C(Nc1cc(Cl)cc(Cl)c1)c1cc(Cl)ccc1O | 700 | Active | – |
| O=C(Nc1ccc(C(F)(F)F)cc1Cl)c1cc(Cl)ccc1O | 560 | Active | IC50 (HCT-116 [2]): 540 nM; Vd [15]: 1.1 L/kg; half-life [21]: 3.7 h; bioavailability [17]: 15%; clearance [20]: 39 mL/min/kg |
| O=c1oc2ccc(Cl)cc2c(=O)n1-c1ccc(C(F)(F)F)cc1 | 320 | Active | – |
| NC(=O)c1ccc(NC(=O)c2cc(Cl)ccc2O)cc1 | > 12000 | inactive | – |
| O=C(Nc1ccccc1Cl)c1cc(Cl)ccc1O | 3050 | inactive | – |
| O=C(Nc1ccc(C(F)(F)F)cc1F)c1cc(Cl)ccc1O | 550 | Active | – |
